ChEMBL document CHEMBL3352155, “Synthesis, antitumor activity, and structure-activity relationship study of trihydroxylated 2,4,6-triphenyl pyridines as potent and selective topoisomerase II inhibitors” (Eur J Med Chem, 2014)
Counter-ions that a name gives are not always drawn.

Experiments:
[1] = biological target: DNA topoisomerase 2-alpha (Homo sapiens) (UniProt P11388); experiment: Inhibition of recombinant human DNA topoisomerase 2alpha assessed as relaxation of supercoiled DNA pBR322 at 20 uM after 30 mins using ethidium bromide staining by agarose gel electrophoresis
Summary of the method: (§1)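 The reaction held 200 ng supercoiled pBR322 with 1 unit human topo IIα, with or without compound, for 30 min at 30 °C. Buffer was 10 mM Tris-HCl pH 7.9, 50 mM NaCl, 5 mM MgCl2, 1 mM EDTA, 1 mM ATP and BSA. EDTA was added to stop it. Products ran on 1% agarose in TAE at 25 V for 4 h, were stained with ethidium bromide, and supercoiled DNA was quantitated under UV.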

[2] = Cytotoxicity against human HCT15 cells […] by CCK-8 assay; type: functional, cell-based; conditions: HCT-15
Summary of the method: (§2)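 Cells were seeded at 2–4 × 10^4 per well and grown overnight in medium with 10% FBS at 37 °C under 5% CO2. On day 2, after 4 h FBS starvation, the medium was replaced with medium holding graded compound concentrations. On day 4, CCK-8 was added for 4 h and A450 was read. IC50 came from a four-parameter logistic fit; three experiments run in triplicate.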

[3] = biological target: DNA topoisomerase 2-alpha (Homo sapiens) (UniProt P11388); experiment: Inhibition of recombinant human DNA topoisomerase 2alpha assessed as relaxation of supercoiled DNA pBR322 at 100 uM after 30 mins using ethidium bromide staining by agarose gel electrophoresis; summary of the method: as §1
T47D = experiment: Cytotoxicity against human T47D cells after 4 days by CCK-8 assay; type: functional, cell-based; conditions: 96 h; summary of the method: as §2
DU-145 = experiment: Cytotoxicity against human DU145 cells after 4 days by CCK-8 assay; type: functional, cell-based; conditions: DU-145, 96 h; summary of the method: as §2
[4] = biological target: T1, DNA topoisomerase 1 (Homo sapiens) (UniProt P11387); experiment: Inhibition of recombinant human DNA topoisomerase 1 assessed as relaxation of supercoiled DNA pBR322 at 100 uM after 30 mins using ethidium bromide staining by agarose gel electrophoresis
T1 sequence (whole entry): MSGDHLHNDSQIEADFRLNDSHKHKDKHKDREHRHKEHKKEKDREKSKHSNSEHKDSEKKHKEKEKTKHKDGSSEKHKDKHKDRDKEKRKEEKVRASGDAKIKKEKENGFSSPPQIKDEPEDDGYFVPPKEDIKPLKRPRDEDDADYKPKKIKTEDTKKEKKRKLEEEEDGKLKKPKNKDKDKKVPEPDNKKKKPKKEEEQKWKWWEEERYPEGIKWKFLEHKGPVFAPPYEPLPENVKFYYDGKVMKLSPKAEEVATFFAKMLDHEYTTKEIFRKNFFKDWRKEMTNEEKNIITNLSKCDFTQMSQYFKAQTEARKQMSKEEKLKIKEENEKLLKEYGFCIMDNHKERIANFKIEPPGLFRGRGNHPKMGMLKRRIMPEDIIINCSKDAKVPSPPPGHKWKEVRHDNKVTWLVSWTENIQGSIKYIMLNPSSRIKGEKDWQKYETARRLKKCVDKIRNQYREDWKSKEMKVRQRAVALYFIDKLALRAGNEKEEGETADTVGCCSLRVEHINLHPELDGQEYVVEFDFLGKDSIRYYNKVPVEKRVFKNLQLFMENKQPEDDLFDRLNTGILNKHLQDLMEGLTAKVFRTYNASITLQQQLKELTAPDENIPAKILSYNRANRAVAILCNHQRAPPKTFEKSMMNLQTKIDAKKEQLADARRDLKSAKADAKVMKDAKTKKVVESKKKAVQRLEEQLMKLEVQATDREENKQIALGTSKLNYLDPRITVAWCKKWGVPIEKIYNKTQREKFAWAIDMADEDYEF
Summary of the method: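 A mix of 100 ng supercoiled pBR322 and 1 unit recombinant human topo I, with or without compound, was held 30 min at 37 °C. Buffer was 10 mM Tris-HCl pH 7.9, 150 mM NaCl, 0.1% BSA, 1 mM spermidine and 5% glycerol. A sarcosyl stop solution ended the reaction. Products ran on 1% agarose in TAE at 15 V for 7 h, were stained with ethidium bromide and quantitated under UV.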

HEK293 = experiment: Cytotoxicity against HEK293 cells after 4 days by CCK-8 assay; type: cell-based; conditions: Homo sapiens, HEK293, 96 h; summary of the method: as §2

DNA topoisomerase 2-alpha (Homo sapiens), sequence (P11388 whole entry): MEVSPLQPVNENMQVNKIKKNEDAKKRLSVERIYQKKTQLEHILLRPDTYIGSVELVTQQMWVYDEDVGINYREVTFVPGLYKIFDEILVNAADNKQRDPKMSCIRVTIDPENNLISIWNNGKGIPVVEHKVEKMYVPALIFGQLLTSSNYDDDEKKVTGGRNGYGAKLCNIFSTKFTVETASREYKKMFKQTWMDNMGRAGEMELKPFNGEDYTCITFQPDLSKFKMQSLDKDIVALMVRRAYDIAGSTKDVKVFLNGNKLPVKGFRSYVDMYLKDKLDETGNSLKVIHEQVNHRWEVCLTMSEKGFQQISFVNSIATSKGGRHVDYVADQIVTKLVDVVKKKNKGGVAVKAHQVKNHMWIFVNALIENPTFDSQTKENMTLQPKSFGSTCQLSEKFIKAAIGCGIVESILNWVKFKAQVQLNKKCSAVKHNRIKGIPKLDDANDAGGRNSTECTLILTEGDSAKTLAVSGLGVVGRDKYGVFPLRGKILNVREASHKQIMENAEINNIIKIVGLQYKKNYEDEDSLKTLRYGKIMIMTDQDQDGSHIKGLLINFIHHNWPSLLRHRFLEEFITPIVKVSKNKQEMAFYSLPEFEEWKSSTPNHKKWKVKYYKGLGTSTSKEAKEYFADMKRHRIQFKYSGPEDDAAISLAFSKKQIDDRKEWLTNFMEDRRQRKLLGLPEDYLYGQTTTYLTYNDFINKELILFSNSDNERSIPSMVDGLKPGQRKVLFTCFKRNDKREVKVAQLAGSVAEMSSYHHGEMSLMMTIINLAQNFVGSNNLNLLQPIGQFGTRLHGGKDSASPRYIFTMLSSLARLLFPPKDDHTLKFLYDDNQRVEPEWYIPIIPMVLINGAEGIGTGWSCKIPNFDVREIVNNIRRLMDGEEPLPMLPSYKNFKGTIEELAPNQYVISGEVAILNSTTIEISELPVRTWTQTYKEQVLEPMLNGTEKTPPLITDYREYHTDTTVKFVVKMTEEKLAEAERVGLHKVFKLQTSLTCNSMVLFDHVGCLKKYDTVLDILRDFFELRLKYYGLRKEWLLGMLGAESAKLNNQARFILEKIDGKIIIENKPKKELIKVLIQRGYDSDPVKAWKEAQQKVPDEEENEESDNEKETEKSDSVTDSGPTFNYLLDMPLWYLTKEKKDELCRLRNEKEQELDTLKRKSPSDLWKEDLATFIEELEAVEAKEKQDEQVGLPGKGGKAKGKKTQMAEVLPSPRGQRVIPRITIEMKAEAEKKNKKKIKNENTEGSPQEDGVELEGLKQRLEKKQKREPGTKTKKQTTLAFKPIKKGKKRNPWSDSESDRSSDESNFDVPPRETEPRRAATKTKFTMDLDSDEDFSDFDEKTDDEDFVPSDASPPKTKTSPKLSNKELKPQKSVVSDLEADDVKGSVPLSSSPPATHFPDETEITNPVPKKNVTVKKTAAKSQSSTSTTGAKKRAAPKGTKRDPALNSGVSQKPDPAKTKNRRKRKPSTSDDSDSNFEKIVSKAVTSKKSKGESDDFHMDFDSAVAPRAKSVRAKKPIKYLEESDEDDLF

SMILES | inhibition [1] | IC50 [2] | inhibition [3] | IC50 (T47D) | IC50 (DU-145) | inhibition [4] | IC50 (HEK293)
Oc1ccc(-c2cc(-c3ccc(O)cc3)nc(-c3cccc(O)c3)c2)cc1 | 15.8% | 3.52 µM | 100% | 4.47 µM | 5.8 µM | 0% | 0.84 µM
Oc1cccc(-c2cc(-c3ccccc3O)nc(-c3ccccc3O)c2)c1 | 7.1% | 5.02 µM | 99.4% | 3.42 µM | 5.4 µM | 4.9% | 0.08 µM
Oc1ccc(-c2cc(-c3cccc(O)c3)cc(-c3ccc(O)cc3)n2)cc1 | 48.2% | > 50 µM | 90.1% | 4.07 µM | 1.4 µM | 0% | > 50 µM
Oc1ccc(-c2cc(-c3ccccc3O)nc(-c3ccccc3O)c2)cc1 | 2.9% | > 50 µM | 46.9% | 18.3 µM | > 50 µM | 3.7% | > 50 µM
Oc1ccc(-c2cc(-c3ccccc3O)cc(-c3ccccc3O)n2)cc1 | 21.3% | 8.24 µM | 77.6% | 0.96 µM | 0.36 µM | 0.3% | 6.99 µM
COc1cccc2c1C(=O)c1c(O)c3c(c(O)c1C2=O)C[C@@](O)(C(=O)CO)C[C@@H]3O[C@H]1C[C@H](N)[C@H](O)[C@H](C)O1 [DOXORUBICIN HYDROCHLORIDE] | – | – | – | 3.12 µM | 3.89 µM | – | 1.22 µM
Oc1ccc(-c2cc(-c3cccc(O)c3)cc(-c3ccccc3O)n2)cc1 | 1.6% | > 50 µM | 31.3% | > 50 µM | > 50 µM | 8.4% | > 50 µM
COc1cc([C@@H]2c3cc4c(cc3[C@@H](O[C@@H]3O[C@@H]5CO[C@@H](C)O[C@H]5[C@H](O)[C@H]3O)[C@H]3COC(=O)[C@H]23)OCO4)cc(OC)c1O [ETOPOSIDE] | – | 7.74 µM | – | 8.74 µM | – | – | 1.04 µM
Oc1ccccc1-c1cc(-c2ccccc2O)nc(-c2ccccc2O)c1 | 10.1% | 2.18 µM | 95.1% | 2.51 µM | 5.04 µM | 0% | 0.14 µM
CC[C@@]1(O)C(=O)OCc2c1cc1n(c2=O)Cc2cc3ccccc3nc2-1 [CAMPTOTHECIN] | – | 1.98 µM | – | 0.75 µM | – | – | 0.28 µM
Oc1cccc(-c2cc(-c3cccc(O)c3)nc(-c3ccccc3O)c2)c1 | – | > 50 µM | 11.3% | > 50 µM | > 50 µM | 1.9% | > 50 µM
Oc1ccc(-c2cc(-c3cccc(O)c3)nc(-c3ccccc3O)c2)cc1 | 38.5% | 5.83 µM | 80.6% | 4.81 µM | 3.42 µM | 1.5% | 7.42 µM
Oc1cccc(-c2cc(-c3ccccc3O)cc(-c3cccc(O)c3)n2)c1 | 9.3% | 5.15 µM | 100% | 4.57 µM | > 50 µM | 0% | 0.13 µM
Oc1cccc(-c2cc(-c3cccc(O)c3)nc(-c3cccc(O)c3)c2)c1 | 8.3% | 3.95 µM | 100% | 2.05 µM | 4.04 µM | 0% | 0.74 µM
Oc1ccc(-c2cc(-c3ccccc3O)cc(-c3cccc(O)c3)n2)cc1 | 7.4% | 4.85 µM | 92.2% | 0.65 µM | 5.37 µM | 0% | 5.65 µM
Oc1ccc(-c2cc(-c3cccc(O)c3)cc(-c3cccc(O)c3)n2)cc1 | 3.7% | 3.09 µM | 100% | 3.92 µM | 1.94 µM | 0% | 1.56 µM
Oc1ccc(-c2cc(-c3ccccc3O)cc(-c3ccc(O)cc3)n2)cc1 | 5.4% | 1.92 µM | 100% | 5.35 µM | 0.98 µM | 0.4% | 0.78 µM
Oc1cccc(-c2cc(-c3ccccc3O)cc(-c3ccccc3O)n2)c1 | 6.6% | 3.39 µM | 87.9% | 5.76 µM | 3.98 µM | 0% | 0.73 µM
Oc1ccc(-c2cc(-c3ccc(O)cc3)nc(-c3ccccc3O)c2)cc1 | 1.8% | > 50 µM | 44% | > 50 µM | > 50 µM | 0% | 26.3 µM
Oc1ccc(-c2cc(-c3ccc(O)cc3)nc(-c3ccc(O)cc3)c2)cc1 | 7.9% | 5.12 µM | 79.1% | 4.27 µM | 3.16 µM | 3.8% | 0.79 µM
Oc1ccc(-c2cc(-c3cccc(O)c3)nc(-c3cccc(O)c3)c2)cc1 | 9.6% | 3.81 µM | 100% | 2.23 µM | 1.76 µM | 0% | 0.73 µM
